Assay [1] in a line: Inhibition of PKA (unknown origin) using LRRASLG as substrate after 1 hr by fluorescence assay. On the set-up: species or system Homo sapiens.
The target of assay [2] is Cyclin-dependent kinase 2 (Homo sapiens) (UniProt P24941). Nature of the assay: Inhibition of CDK2 (unknown origin) at 30 uM by microfluidic mobility shift assay relative to control. The essentials: (§1)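 Single-point screen at 30 µM test compound across a 24-kinase panel in a microfluidic assay format. ATP was set near each enzyme's Km,[ATP]. […] The pan-AGC inhibitor H-89 served as an internal control on every assay plate.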

Another assay is filed under the species Homo sapiens. The assay can be described thus: Inhibition of c-TAK (unknown origin) at 30 uM by microfluidic mobility shift assay relative to control. A digest of the protocol:
(§2)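 Single-point screen against a 24-kinase panel in a commercial microfluidic assay format. Compounds were tested at 30 µM, with ATP at approximately the Km,[ATP] of each enzyme. H-89 was included on each assay plate as an internal control.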

Assay [3] has as its system T1, Receptor-type tyrosine-protein kinase FLT3 (Homo sapiens), P36888 [D835Y].
T1 sequence (whole entry): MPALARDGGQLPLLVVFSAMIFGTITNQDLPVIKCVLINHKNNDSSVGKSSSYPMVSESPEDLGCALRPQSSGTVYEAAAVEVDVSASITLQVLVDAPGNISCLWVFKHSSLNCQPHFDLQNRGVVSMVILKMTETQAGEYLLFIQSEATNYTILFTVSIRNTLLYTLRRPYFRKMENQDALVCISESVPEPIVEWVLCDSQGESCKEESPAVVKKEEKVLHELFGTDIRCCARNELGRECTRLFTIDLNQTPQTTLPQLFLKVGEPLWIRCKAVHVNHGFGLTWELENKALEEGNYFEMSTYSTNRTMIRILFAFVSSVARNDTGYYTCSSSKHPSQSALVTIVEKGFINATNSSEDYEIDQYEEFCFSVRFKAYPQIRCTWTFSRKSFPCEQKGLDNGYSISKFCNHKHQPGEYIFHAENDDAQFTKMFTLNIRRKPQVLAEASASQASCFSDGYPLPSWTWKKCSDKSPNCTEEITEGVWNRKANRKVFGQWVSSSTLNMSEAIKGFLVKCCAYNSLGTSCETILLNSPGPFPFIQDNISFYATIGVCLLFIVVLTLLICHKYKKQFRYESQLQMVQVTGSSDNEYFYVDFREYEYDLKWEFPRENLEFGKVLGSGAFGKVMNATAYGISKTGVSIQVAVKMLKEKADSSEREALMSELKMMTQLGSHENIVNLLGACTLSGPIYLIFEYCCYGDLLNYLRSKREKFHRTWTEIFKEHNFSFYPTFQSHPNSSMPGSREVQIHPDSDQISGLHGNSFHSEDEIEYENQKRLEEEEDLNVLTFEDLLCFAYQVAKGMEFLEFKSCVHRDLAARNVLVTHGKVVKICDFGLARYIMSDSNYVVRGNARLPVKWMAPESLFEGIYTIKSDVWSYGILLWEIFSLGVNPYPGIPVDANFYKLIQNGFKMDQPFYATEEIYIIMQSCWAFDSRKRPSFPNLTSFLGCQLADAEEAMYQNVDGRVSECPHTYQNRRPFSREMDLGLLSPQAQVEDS
Nature of the assay: Inhibition of FLT3 D835Y mutant (unknown origin) at 30 uM by microfluidic mobility shift assay relative to control. The essentials: as §1

In assay [4] the target is T2, Serine/threonine-protein kinase D3 (Homo sapiens) (UniProt O94806).
T2 sequence (whole entry): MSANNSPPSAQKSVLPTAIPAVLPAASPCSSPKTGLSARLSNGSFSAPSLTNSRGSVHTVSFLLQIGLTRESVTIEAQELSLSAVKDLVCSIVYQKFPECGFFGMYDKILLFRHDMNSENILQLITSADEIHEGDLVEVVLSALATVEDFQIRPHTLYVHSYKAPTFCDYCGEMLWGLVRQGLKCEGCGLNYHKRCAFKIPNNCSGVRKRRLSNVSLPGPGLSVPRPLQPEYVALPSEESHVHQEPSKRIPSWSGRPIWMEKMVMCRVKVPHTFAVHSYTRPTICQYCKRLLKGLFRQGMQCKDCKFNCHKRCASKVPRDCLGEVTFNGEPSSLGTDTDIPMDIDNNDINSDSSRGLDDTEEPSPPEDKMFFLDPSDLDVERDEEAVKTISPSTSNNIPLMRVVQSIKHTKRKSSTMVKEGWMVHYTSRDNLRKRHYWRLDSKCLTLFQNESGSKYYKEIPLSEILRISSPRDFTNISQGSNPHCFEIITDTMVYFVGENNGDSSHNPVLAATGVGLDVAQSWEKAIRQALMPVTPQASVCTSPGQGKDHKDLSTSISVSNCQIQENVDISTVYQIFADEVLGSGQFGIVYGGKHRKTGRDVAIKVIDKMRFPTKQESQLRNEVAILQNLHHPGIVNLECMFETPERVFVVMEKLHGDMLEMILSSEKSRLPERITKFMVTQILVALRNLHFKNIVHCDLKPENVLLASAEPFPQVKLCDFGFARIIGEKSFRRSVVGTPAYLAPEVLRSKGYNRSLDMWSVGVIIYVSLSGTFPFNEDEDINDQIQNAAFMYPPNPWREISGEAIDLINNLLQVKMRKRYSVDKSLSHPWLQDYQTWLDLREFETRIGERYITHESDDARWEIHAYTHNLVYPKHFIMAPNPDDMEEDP
Nature of the assay: Inhibition of PKD3 (unknown origin) at 30 uM by microfluidic mobility shift assay relative to control. A digest of the protocol: as §2

In assay [5] the target is T3, Protein kinase C zeta type (Homo sapiens) (UniProt Q05513).
T3 sequence (whole entry): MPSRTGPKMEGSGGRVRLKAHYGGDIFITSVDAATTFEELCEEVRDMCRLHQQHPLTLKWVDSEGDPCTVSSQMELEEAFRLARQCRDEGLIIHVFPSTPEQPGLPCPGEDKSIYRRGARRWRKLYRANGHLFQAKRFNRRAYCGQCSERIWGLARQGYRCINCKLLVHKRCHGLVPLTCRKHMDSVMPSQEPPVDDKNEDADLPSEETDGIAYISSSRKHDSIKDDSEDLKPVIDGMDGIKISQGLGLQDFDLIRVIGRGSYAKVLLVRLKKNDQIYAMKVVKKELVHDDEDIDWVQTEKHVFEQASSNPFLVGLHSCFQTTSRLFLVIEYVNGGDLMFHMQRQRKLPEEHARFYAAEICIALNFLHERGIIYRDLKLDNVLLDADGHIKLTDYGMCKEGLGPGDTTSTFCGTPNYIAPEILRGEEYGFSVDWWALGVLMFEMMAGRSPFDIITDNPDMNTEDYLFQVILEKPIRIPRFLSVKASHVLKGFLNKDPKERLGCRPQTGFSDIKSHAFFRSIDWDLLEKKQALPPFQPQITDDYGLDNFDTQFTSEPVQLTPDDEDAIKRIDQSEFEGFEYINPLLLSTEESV
The assay can be described thus: Inhibition of PKCzeta (unknown origin) at 30 uM by microfluidic mobility shift assay relative to control. The essentials: as §2

In the case of `c1ccc(C2CCNC3(CCN(c4ncnc5[nH]cnc45)CC3)C2)cc1` (racemic), in assay [1], the IC50 (usually the concentration at which inhibition is half-maximal) was 149 nM. For the same compound, the inhibition (as a rule, the percentage by which the read-out fell short of the control) in assay [2] was 19%; in the assay filed under Homo sapiens it was 47%; in assay [3], 45%; in assay [4], 53%; in assay [5], 0%.
`O=S(=O)(c1cccc2cnccc12)N1CCCC2(CCCNC2)C1` (stereo not given) had an IC50 in assay [1] of 3600 nM.
`c1nc(N2CCC3(CCCNC3)CC2)c2nc[nH]c2n1` came in with an IC50 in assay [1] of 80 nM.
On to `c1ccc(CC2CCC3(CCN(c4ncnc5[nH]cnc45)CC3)NC2)cc1` (racemic), for which the inhibition is 15% in assay [2]; 21% in the assay listed under Homo sapiens; 56% in assay [3]; 25% in assay [4]; 0% in assay [5].
On to `c1nc(N2CCC3(CCCCN3)CC2)c2nc[nH]c2n1`, for which, in assay [1], half-maximal inhibition (IC50) required 1000 nM.
Compound `c1ccc(CC2CCNC3(CCN(c4ncnc5[nH]cnc45)CC3)C2)cc1` (racemic) displayed an IC50 in assay [1] of 31 nM. Besides, the inhibition in assay [2] is 21%; in the assay filed under Homo sapiens, 55%; in assay [3], 22%; in assay [4] it was 81%; in assay [5], 0%.

Values taken from ChEMBL document CHEMBL2417369, “Synthesis and evaluation of heteroaryl substituted diazaspirocycles as scaffolds to probe the ATP-binding site of protein kinases” (Bioorg Med Chem, 2013).
